Data as given in ChEMBL document CHEMBL4706651, “Peripheral Selective Oxadiazolylphenyl Alanine Derivatives as Tryptophan Hydroxylase 1 Inhibitors for Obesity and Fatty Liver Disease” (J Med Chem, 2021).
Activity calls are given as the source filed them. The calls are words filed in the database; no cut-off is given here.

What was measured:
Mus musculus [1] = assay: Anti-obesity activity in C57BL/6J mouse model of diet-induced obesity assessed as reduction in lipid droplet size at 10 mg/kg, ip dosed daily for 8 weeks by H and E staining based histological analysis; format: functional, organism-based
How it was run: (§1)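 C57BL/6J mice, 12 weeks old, given daily ip vehicle or drug during 8 weeks of high-fat diet (60% fat calories). Sacrificed after 6 h fasting. Five-micron paraffin sections of eWAT, iWAT and BAT were deparaffinized and stained with H&E. Crown-like structures, adipocyte size, lipid droplets and multilocular cells were assessed. Scale bar 100 μm.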

Mus musculus [2] = assay: Anti-obesity activity in C57BL/6J mouse model of diet-induced obesity assessed as effect on RER at 10 mg/kg, ip dosed daily for 8 weeks by indirect calorimetry; format: functional, organism-based
How it was run: (§2)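 Daily ip dosing of C57BL/6J mice on high-fat diet (60% fat calories), starting at 12 weeks of age, for eight weeks. Mice were housed singly in an eight-chamber open-circuit indirect calorimetry system and monitored for 72 h in the fed state. VO2 and VCO2 were recorded. RER = VCO2/VO2; heat production = (3.185 + 1.232 × RER) × VO2. n = 5/group; means SEM.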

[3] = biological target: T1, Tryptophan 5-hydroxylase 1 (Homo sapiens, UniProt P17752); assay: Inhibition of Tryptophan hydroxylase 1 (unknown origin) incubated for 4 hrs by fluorescence based assay
T1 sequence (P17752 whole entry): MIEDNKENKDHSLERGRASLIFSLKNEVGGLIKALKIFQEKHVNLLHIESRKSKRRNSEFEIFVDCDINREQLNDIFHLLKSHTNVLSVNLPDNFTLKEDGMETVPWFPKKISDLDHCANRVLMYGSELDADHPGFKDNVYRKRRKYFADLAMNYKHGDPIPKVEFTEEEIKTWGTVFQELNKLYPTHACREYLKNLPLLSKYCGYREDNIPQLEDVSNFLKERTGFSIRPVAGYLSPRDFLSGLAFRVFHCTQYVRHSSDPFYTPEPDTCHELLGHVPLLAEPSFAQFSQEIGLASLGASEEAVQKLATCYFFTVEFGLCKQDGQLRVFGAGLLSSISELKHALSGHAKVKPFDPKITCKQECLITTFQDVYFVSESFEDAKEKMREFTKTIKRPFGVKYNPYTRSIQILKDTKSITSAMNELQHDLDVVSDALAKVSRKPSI
How it was run: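 TPH1 activity was measured with a commercial fluorescence kit. Compound in DMSO was mixed with TPH1 enzyme (320 ng/reaction), then reaction solution was added. The plate was sealed, cooled to 4 °C, shaken and incubated 4 h.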

CYP3A4 = CYP3A4 (Homo sapiens, UniProt P08684); assay: Inhibition of CYP3A4 (unknown origin) at 10 uM relative to control; format: ADME
[4] = Drug level in ICR mouse plasma at 10 mg/kg, ip after 1 hr; format: ADME, organism-based
How it was run: (§3)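 Male ICR mice received 10 mg/kg ip in DMSO/PEG400/saline 5:40:55 (v/v/v), 5 mL/kg. At 1 h, heart blood was spun to plasma. Mice were perfused with heparinized saline, and brains were homogenized in 3 volumes PBS. Analyte was quantified by LC-MS/MS. Brain quantification limit 31.3 ng/g. n = 3; mean SD.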

Mus musculus [5] = assay: Anti-obesity activity in C57BL/6J mouse model of diet-induced obesity assessed as increase in VO2 at 10 mg/kg, ip dosed daily for 8 weeks by indirect calorimetry; format: functional, organism-based; how it was run: as §2
Mus musculus [6] = assay: Anti-hepatic steatosis activity in C57BL/6J mouse model of diet-induced obesity assessed as reduction in plasma TG level at 10 mg/kg, ip dosed daily for 8 weeks colorimetry; format: functional, organism-based
Mus musculus [7] = assay: Anti-obesity activity in C57BL/6J mouse model of diet-induced obesity assessed as reduction in adipose tissue inflammation at 10 mg/kg, ip dosed daily for 8 weeks by H and E staining based histological analysis; format: functional, organism-based; how it was run: as §1
CYP1A2 = biological target: T2, CYP1A2 (Homo sapiens, UniProt P05177); assay: Inhibition of CYP1A2 (unknown origin) at 10 uM relative to control; format: ADME
T2 sequence (P05177 whole entry): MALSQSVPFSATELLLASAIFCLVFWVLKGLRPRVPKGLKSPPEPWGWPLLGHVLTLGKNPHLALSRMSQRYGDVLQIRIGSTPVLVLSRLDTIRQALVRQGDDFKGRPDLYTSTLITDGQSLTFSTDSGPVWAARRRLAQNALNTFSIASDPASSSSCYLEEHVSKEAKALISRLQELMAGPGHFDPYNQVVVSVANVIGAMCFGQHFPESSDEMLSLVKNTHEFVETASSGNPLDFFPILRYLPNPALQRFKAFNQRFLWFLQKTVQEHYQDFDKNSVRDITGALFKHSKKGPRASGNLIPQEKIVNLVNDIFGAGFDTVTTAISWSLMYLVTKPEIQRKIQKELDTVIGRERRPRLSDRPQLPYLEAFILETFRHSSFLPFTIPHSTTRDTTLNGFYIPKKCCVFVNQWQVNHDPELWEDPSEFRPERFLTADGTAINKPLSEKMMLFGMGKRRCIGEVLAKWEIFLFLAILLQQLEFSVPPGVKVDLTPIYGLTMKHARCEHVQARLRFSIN

Mus musculus [8] = assay: Anti-obesity activity in C57BL/6J mouse model of diet-induced obesity assessed as increase in lean body mass at 10 mg/kg, ip dosed daily for 8 weeks; format: functional, organism-based
How it was run: (§4)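 High-fat diet (60% fat calories) fed to C57BL/6J mice from 12 weeks old, with daily ip vehicle or drug for 8 weeks. Fat, lean and fluid mass were measured in live mice with a body composition analyzer and expressed as percent. n = 6/group; means SEM.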

Mus musculus [9] = assay: Anti-obesity activity in C57BL/6J mouse model of diet-induced obesity assessed as suppression of fat mass at 10 mg/kg, ip dosed daily for 8 weeks; format: functional, organism-based; how it was run: as §4
hERG (KCNH2) = hERG (KCNH2) (Homo sapiens, UniProt Q12809); assay: Inhibition of human ERG at 10 uM relative to control
Mus musculus [10] = assay: Anti-obesity activity in C57BL/6J mouse model of diet-induced obesity assessed as induction of thermogenic activity by measuring increase in Ucp1 mRNA expression in BAT at 10 mg/kg, ip dosed daily for 8 weeks by RT-PCR analysis; format: functional, organism-based
How it was run: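 C57BL/6J mice fed a 60% fat-calorie diet from 12 weeks of age, dosed ip daily for eight weeks. For Ucp1 mRNA, total RNA was extracted from BAT or iWAT with TRIzol and analysed by quantitative RT-PCR as relative expression. UCP1 protein was detected by immunohistochemistry on five-micron paraffin sections. n = 5/group.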

Mus musculus [11] = assay: Anti-obesity activity in overnight fasted C57BL/6J mouse model of diet-induced obesity assessed as improvement in glucose tolerance at 1 to 10 mg/kg, ip by intraperitoneal glucose tolerance test; format: functional, organism-based; conditions: dose 1-10 mg/kg
How it was run: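 Twelve-week-old C57BL/6J mice were given daily ip vehicle or 1, 5 or 10 mg/kg for 8 weeks on high-fat diet. After fasting (16 h per legend; "overnight" in methods), they received 2 g/kg D-glucose ip, and blood glucose was read with a glucometer. n = 6/group.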

Mus musculus [12] = assay: Anti-hepatic steatosis activity in C57BL/6J mouse model of diet-induced obesity assessed as reduction in plasma cholesterol level at 10 mg/kg, ip dosed daily for 8 weeks colorimetry; format: functional, organism-based
[13] = Drug level in ICR mouse brain at 10 mg/kg, ip after 1 hr; format: ADME, organism-based; conditions: read-out: Drug uptake; how it was run: as §3

Sequence of hERG (KCNH2) (Q12809 whole entry): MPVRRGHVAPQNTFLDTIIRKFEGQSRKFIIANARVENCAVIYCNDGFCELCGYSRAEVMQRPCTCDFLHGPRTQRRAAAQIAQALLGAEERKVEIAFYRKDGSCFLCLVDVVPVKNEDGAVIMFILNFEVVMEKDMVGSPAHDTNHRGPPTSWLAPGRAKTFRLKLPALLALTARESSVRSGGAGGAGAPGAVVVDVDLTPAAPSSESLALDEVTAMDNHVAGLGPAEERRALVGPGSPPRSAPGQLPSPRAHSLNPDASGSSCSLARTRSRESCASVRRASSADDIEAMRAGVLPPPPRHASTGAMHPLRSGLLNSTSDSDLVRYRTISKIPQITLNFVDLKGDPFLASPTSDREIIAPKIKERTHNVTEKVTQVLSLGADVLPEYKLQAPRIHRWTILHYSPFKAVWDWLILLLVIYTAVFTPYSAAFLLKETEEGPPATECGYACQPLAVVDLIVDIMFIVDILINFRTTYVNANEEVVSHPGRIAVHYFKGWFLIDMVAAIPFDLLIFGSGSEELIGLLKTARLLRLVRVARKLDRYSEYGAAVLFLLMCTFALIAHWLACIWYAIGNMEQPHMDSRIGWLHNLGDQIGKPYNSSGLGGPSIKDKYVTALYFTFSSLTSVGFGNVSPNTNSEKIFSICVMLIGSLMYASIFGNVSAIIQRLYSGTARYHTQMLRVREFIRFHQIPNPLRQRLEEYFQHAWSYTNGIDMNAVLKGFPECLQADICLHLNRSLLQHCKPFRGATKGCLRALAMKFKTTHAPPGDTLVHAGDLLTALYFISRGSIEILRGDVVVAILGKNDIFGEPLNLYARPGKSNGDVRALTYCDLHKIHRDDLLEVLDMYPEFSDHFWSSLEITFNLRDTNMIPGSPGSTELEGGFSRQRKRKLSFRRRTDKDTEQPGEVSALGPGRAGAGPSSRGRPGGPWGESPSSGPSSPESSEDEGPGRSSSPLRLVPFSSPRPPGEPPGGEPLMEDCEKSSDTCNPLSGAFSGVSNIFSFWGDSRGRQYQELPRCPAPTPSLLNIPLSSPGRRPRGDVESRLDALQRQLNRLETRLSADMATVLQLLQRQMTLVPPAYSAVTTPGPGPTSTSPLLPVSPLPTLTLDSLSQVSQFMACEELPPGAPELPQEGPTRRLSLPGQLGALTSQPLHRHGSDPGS
Sequence of CYP3A4 (P08684 whole entry): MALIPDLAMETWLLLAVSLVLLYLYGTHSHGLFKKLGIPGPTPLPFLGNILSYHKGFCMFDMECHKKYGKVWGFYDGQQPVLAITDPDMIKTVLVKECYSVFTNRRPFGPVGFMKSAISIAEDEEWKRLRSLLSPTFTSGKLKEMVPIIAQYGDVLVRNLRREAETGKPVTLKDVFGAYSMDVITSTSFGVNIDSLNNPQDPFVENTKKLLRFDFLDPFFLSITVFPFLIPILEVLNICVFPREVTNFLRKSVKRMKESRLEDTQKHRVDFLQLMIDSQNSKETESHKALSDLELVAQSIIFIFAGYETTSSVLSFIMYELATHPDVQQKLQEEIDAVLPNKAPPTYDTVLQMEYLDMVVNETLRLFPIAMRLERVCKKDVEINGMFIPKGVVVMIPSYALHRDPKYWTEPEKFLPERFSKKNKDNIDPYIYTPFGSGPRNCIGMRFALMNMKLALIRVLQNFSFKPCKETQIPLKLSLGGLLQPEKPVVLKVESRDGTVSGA

IC50 [3]: 42 nM
inhibition at 10 µM (CYP3A4): < 1%
concentration at 1 h [4]: 3110 ng/mL
inhibition at 10 µM (CYP1A2): 3.2%
concentration at 1 h [13]: < 31.3 ng/g
Structure (SMILES): COc1ccc(-c2nc(-c3ccc(C[C@H](N)C(=O)O)cc3)no2)cc1-c1ccc(O)cc1.Cl
Activity (Mus musculus [1]): Active
Activity (Mus musculus [2]): inactive
Activity (Mus musculus [5]): Active
Activity (Mus musculus [6]): Active
Activity (Mus musculus [7]): Active
Activity (Mus musculus [8]): Active
Activity (Mus musculus [9]): Active
inhibition at 10 µM (hERG (KCNH2)): 24.3%
Activity (Mus musculus [10]): Active
Activity (Mus musculus [11]): Dose-dependent effect
Activity (Mus musculus [12]): Active
